Assay results pooled from the literature.
Lines come from different studies, so protocols differ.
Target: Serine/threonine-protein kinase 25 (STK25, Homo sapiens, UniProt O00506)

Structure (SMILES)	test	conditions	endpoint	value
Cn1c2c(c3ccc(Cl)c(Cl)c31)C(C#N)C(C)(C)NC2=O (centres unmarked)	thermal stability, DSF	10 µM	ΔTm	1.2 °C
COc1cc2ncnc(Nc3ccc(F)c(Cl)c3)c2cc1OCCCN1CCOCC1	cell-free assay	0.5 µM	remaining signal	97.4%
COc1cc2ncnc(Nc3ccc(Oc4ccccc4)cc3C)c2cc1OC	enzyme activity, inhibitor	1 µM	inhibition	-2%
Cc1ccc(C(=O)Nc2ccc(CN3CCN(C)CC3)c(C(F)(F)F)c2)cc1C#Cc1cnc2cccnn12	enzyme activity, inhibitor	23.5 nM	remaining activity	98%
O=C(Nc1cnn(-c2csc(C(=O)NC3COC3)c2)c1)Nc1ccccc1Cl	enzyme activity, inhibitor	5 µM	remaining activity	106%
Cc1ccc(NC(=O)c2ccc(C)c(C(F)(F)F)c2)cc1C#Cc1nn(C2CCC(O)CC2)c2ncnc(N)c12 (centres unmarked)	cell-free assay	10 µM	remaining signal	66%
Cn1c2c(c3ccc(Cl)c(Cl)c31)C(C#N)C1(CCOCC1)NC2=O (centres unmarked)	thermal stability, DSF	10 µM	ΔTm	0.4 °C
CC1=C(C#N)C(c2ccc3c(c2)c(NC(=O)c2ccccc2C)nn3C)C(C#N)=C(C)N1	cell-free assay, competition with immobilised ligand	1 µM	remaining binding	100%
CN(C)c1ncc(F)c(-c2cnn3ncccc23)n1	binding	1 µM	remaining binding	100%
CC(C)(C)c1nc2c(s1)c1nc(N)ncc1c1ccc(NS(=O)(=O)c3c(F)cccc3F)c(F)c12	enzyme activity, inhibitor, radiometric	1 µM	remaining activity	57%
C[C@@H]1CN(c2cc(-c3n[nH]c4ccc(OC5(C)CC5)cc34)ncn2)C[C@H](C)O1	cell-free assay, competition with immobilised ligand	0.1 µM	remaining binding	100%
COc1cc(Cl)c(C(=O)N[C@@H](CN[C@H]2CC[C@@H](N)CC2)Cc2ccc(C#N)cc2)cc1-c1ccc(CN[C@H](C)c2ccc(C)cc2)o1	enzyme activity, inhibitor	1 µM	remaining activity	104%
O=C(Nc1cnn(-c2csc(C(=O)NC3COC3)c2)c1)Nc1c(F)cccc1Cl	enzyme activity, inhibitor	5 µM	remaining activity	96.1%
CCCCNc1ncc2c(-c3ccc(F)cc3)nn(C[C@H]3CC[C@H](N)CC3)c2n1	target engagement in cells, inhibitor, chemoproteomics	20 mM	inhibition	5.7%
Cc1noc([C@H]2C[C@@H](c3ccc(C(F)(F)F)cc3)CN(C(=O)N3CCS(=O)(=O)C3)C2)n1	cell-free assay, competition with immobilised ligand	1 µM	remaining binding	89%
Cc1cc(NC(=O)c2cccc3cc(-c4cccc5[nH]nc(N)c45)ccc23)ccc1F	enzyme activity, inhibitor	0.1 µM	activity vs control	92%
O=C(Nc1cnc(Oc2ccc(F)cc2)nc1)N1CCc2ncccc2[C@@H]1c1ccc(F)cc1	cell-free assay, competition with immobilised ligand	1 µM	remaining binding	82%
N#CCCc1ccc2c(c1)-c1[nH]c3ccc([N+](=O)[O-])cc3c1CC(=O)N2	cell-free assay	0.5 µM	remaining signal	91.1%
CC(=O)c1c(NS(C)(=O)=O)c2cc(-c3ccc(Cl)cc3)c(-c3ccc(Cl)cc3Cl)nc2n(C)c1=O	cell-free assay, competition with immobilised ligand	1 µM	remaining binding	100%
O=C1NC(=O)c2cc(Nc3ccc(F)cc3)c(Nc3ccc(F)cc3)cc21	cell-free assay	0.5 µM	remaining signal	101%
C[C@@H]1CN(c2cc(-c3nn(C)c4ccc(OC5(C)CC5)cc34)ncn2)C[C@H](C)O1	cell-free assay, competition with immobilised ligand	1 µM	remaining binding	100%
Cn1c2c(Cl)c(Cl)ccc2c2cc[nH]c(=O)c21	thermal stability, DSF	10 µM	ΔTm	0.5 °C
CS(=O)(=O)N1CCCC(NC(=O)[C@H](CCC2CCCCC2)NC(=O)c2ccc(CNC(=O)c3cnc4ccccn34)cc2)C1 (some centres unmarked)	cell-free assay, competition with immobilised ligand	0.1 µM	remaining binding	100%
Cc1cnc(NC2CCOCC2)nc1-n1cnc(C(=O)NC(CN)c2cc(F)cc(Cl)c2)c1 (centres unmarked)	enzyme activity, inhibitor, radiometric	1 µM	remaining activity	71%
O=C(Nc1ccc(Oc2ccc(F)cc2)cc1)N1CCc2ncccc2[C@H]1c1ccc(F)cc1	cell-free assay, competition with immobilised ligand	1 µM	remaining binding	100%
COc1cc(-c2cc(-c3ccc(N4CCNCC4)cc3)cnc2C)cc(OC)c1OC	enzyme activity, inhibitor	0.1 µM	inhibition	1%
